Results published in PMC3099401 (Journal of agricultural and food chemistry, 2011).
Values belong to the compound of their own block, whether it stands above or below them.

Columns and labels:
neuroblastoma cells [1] = experiment: In vitro cell viability; type: cell-based; details: 4 days, normalized to DMSO controls; for effect on viability: 100 and 200 μM
NGP neuroblastoma cells = experiment: Calcium imaging with fura-2, NGP; type: cell-based; details: 100 μM
[2] = test system: SK-N-AS neuroblastoma cells; experiment: Calcium imaging with fura-2, SK-N-AS; type: cell-based; details: 100 μM
[3] = test system: SK-N-AS neuroblastoma cells; experiment: In vivo efficacy, SK-N-AS xenograft mouse model; design: species or system athymic nu/nu mice
neuroblastoma cells [4] = experiment: Cellular uptake by live-cell multiphoton microscopy; type: cell-based; details: 37°C
Method in brief: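 Live neuroblastoma cells in HBSS kept at 37°C on a stage incubator. Two-photon imaging used 765 nm Ti:Sapphire excitation, a 20× objective and a GaAsP photon-counting detector, with 1024×1024 images at identical laser power. Imaging ran from 90 s (the earliest possible) and at 5 min after adding 100 μM test compound, then again 5 min after an HBSS wash and after re-addition.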

Compound: O=C(O)[C@H]1O[C@@H](Oc2cc(O)cc(/C=C/c3ccc(O)cc3)c2)[C@H](O)[C@@H](O)[C@@H]1O [3-Glu-Res, 3-O-glucuronidated Res]
effect on viability (neuroblastoma cells [1]): no effect on viability

Compound: O=C(O)[C@H]1O[C@@H](Oc2ccc(/C=C/c3cc(O)cc(O)c3)cc2)[C@H](O)[C@@H](O)[C@@H]1O [4′-Glu-Res, 4′-O-glucuronidated Res]
effect on viability (neuroblastoma cells [1]): no effect on viability

time after addition until cells become brightly fluorescent (neuroblastoma cells [4]; earliest time point that can be taken): ≤ 90 s
Compound: Oc1ccc(/C=C/c2cc(O)cc(O)c2)cc1 [Res, resveratrol]
change in [Ca^2+]i (fura-2 fluorescence) (NGP neuroblastoma cells): rise in [Ca^2+]i
change in [Ca^2+]i (fura-2 fluorescence) [2]: rise in [Ca^2+]i
tumor regression ([3]; direct injection into the tumor, 250mg/kg, block copolymer formulation): regression of the tumor was then observed
tumor inhibition compared to vehicle-treated controls ([3]; peri-tumor, 5 injections of 200 μL R-P104 (approx. 5.0 mg Res each) over two weeks): about 88%
cellular uptake (cellular fluorescence, excited at 765 nm) (neuroblastoma cells [4]; 100 μM, HBSS): enters and then permeates throughout the cell
reduction of the number of viable cells (neuroblastoma cells [1]; 100 μM): ~85%

Compound: O=S(=O)(O)Oc1cc(O)cc(/C=C/c2ccc(O)cc2)c1 [monosulf-Res, Res 3-O-sulfate]
effect on viability (neuroblastoma cells [1]): no effect on viability
